Calls of active or inactive are those of the source. The rule behind the calls is not given here.
Tests used:
[1] = biological target: GABA-A receptor; anion channel (Rattus norvegicus) (UniProt O09028+P15431+P18506+P18508+P19969+P20236+P23574+P23576+P28471+P28473+P30191+P62813+P63079+P63138+Q91ZM7+Q9ES14); test: Binding constant was determined by displacing potential to [3H]-diazepam binding in cerebral cortex homogenates of rat; assay type: tissue-based
Outline: (§1)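 Wistar rat cerebral cortex homogenate incubated with compound and 2 nM [3H]diazepam at 0 °C for 60 min. Bound label trapped on glass filters and counted by scintillation. Ki = IC50/(1 + L/Kd).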

Mus musculus [2] = test: Effective dose against pentylenetetrazole intoxicity in mice administered orally; assay type: functional; details: Mus musculus, po; read-out: ED50
Mus musculus [3] = test: Effective dose against tetrabenazine induced ptosis in mice administered orally; assay type: functional
Outline: (§2)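 Male DS mice, 20-27 g, groups of five. Compound given po or sc in saline or gum arabic at 0.1 mL/10 g. Tetrabenazine 50 mg/kg sc given 1, 4 or 24 h later. Ptosis scored 1-4 at 1 h after TBZ, with ridit transformation. Dose for 50% prevention by regression.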

Rattus norvegicus [4] = organism: Rattus norvegicus; test: Inhibitory activity against uptake of [3H]norepinephrine into rat brain synaptosomes.; assay type: functional
Outline: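 P2 synaptosomes from male Wistar rat cerebral cortex incubated with [3H]norepinephrine at 37 °C for 20 min, with compound at 5-6 concentrations. Stopped by Krebs-Henseleit dilution and glass-fibre filtration, then scintillation counting. IC50 taken as the concentration giving 50% uptake inhibition.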

Rattus norvegicus [5] = test: Effective dose against anticonflict effect in rats when administered through oral route; assay type: functional
Outline: (§3)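 Wistar rats in groups of 5-8, Geller-Seifter conflict procedure. Rats trained to lever-press for food on a variable-interval 60-s schedule. Oral dosing. A dose counted positive when shocks exceeded 12 or shock ratio exceeded 4 over four consecutive tone periods. ED50 with 95% limits by probit.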

Mus musculus [6] = test: Effective dose against pentylenetetrazole intoxicity in mice administered through subcutaneous route; assay type: functional; details: sc
Rattus norvegicus [7] = test: Effective dose was evaluated by their anticonflict effect in rats when administered through oral route; assay type: functional; outline: as §3
Mus musculus [8] = test: Effective dose against tetrabenazine induced ptosis in mice administered subcutaneously; assay type: functional; details: sc; outline: as §2
Mus musculus [9] = test: Effective dose against pentylenetetrazole intoxicity in mice administered through subcutaneous route; NE = no effect at 10 mg/kg; assay type: functional, organism-based; parameters: dose 10 mg/kg
Mus musculus [10] = test: Percent inhibition against tetrabenazine induced ptosis in mice administered subcutaneously at 50 mg/kg; assay type: functional; details: sc, route subcutaneous; outline: as §2
Mus musculus [11] = test: Effective dose against pentylenetetrazole intoxicity in mice administered through subcutaneous route;NE = no effect at 20 mg/kg; assay type: functional, organism-based; parameters: dose 20 mg/kg
Mus musculus [12] = test: Effective dose against tetrabenazine induced ptosis in mice administered subcutaneously; NE= no effect at 50 mg/kg; assay type: functional, organism-based; parameters: dose 50 mg/kg; outline: as §2
Mus musculus [13] = test: Effective dose against pentylenetetrazole intoxicity in mice administered through subcutaneous route; NE= no effect at 10 mg/kg; assay type: functional, organism-based; parameters: dose 10 mg/kg
Mus musculus [14] = test: Effective dose against pentylenetetrazole intoxicity in mice administered orally; NE= no effect at 50 mg/kg; assay type: functional, organism-based; parameters: dose 50 mg/kg
Mus musculus [15] = test: Percent inhibition against tetrabenazine induced ptosis in mice administered orally at 50 mg/kg; assay type: functional; details: route oral; outline: as §2
Mus musculus [16] = test: Percent inhibition against tetrabenazine induced ptosis in mice administered orally at 100 mg/kg; assay type: functional; details: route oral; outline: as §2
Rattus norvegicus [17] = organism: Rattus norvegicus; test: Displacement of [3H]diazepam binding in rat cerebral cortex homogenates (Experiment 1); assay type: tissue-based; outline: as §1
Rattus norvegicus [18] = organism: Rattus norvegicus; test: Displacement of [3H]diazepam binding to rat cerebral cortex homogenates (Experiment 2); assay type: tissue-based; outline: as §1
Mus musculus [19] = test: Effective dose against pentylenetetrazole intoxicity in mice administered through subcutaneous route; NE = no effect at dose 10 mg/kg; assay type: functional, organism-based; parameters: dose 10 mg/kg
Mus musculus [20] = test: Percent Inhibition against pentylenetetrazole intoxicity in mice administered orally at 50 mg/kg; assay type: functional; details: route oral
[21] = Acute toxicity was measured in mice after peroral administration; assay type: organism-based; details: mouse, in vivo, po
Outline: (§4)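 Male DS mice, 20-26 g, given compound orally; mortality checked the day after treatment in groups of 10. LD50 by probit method, or by up-and-down method of Brownlee et al. (n = 5) where estimated.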

Mus musculus [22] = test: Percent inhibition against pentylenetetrazole intoxicity in mice administered orally at 50 mg/kg; assay type: functional; details: route oral
Rattus norvegicus [23] = test: Percent inhibition was evaluated by their anticonflict effect in rats when administered through oral route at 32 mg/kg; assay type: functional; outline: as §3
Mus musculus [24] = test: Effective dose against pentylenetetrazole intoxicity in mice administered orally; NE = no effect at dose 50 mg/kg; assay type: functional, organism-based; parameters: dose 50 mg/kg
[25] = Acute toxicity was measured in mice after peroral administration (1293-1506); assay type: organism-based; details: mouse, in vivo, po; outline: as §4
[26] = Mus musculus, po, read-out: ED50

SMILES	K2 [1] [µM]	ED50 (Mus musculus [2]) [mg/kg]	ED50 (Mus musculus [3]; [26]) [mg/kg]	ED50 (Mus musculus [8]) [mg/kg]	further results
O=C1CN=C(c2ccccc2F)c2cc(Br)ccc2N1C1CCNCC1	0.033	2.7	5.37		IC50 (Rattus norvegicus [4]): 288 nM; ED50 (Rattus norvegicus [5]): 4.54 mg/kg
CN1CCC(N2C(=O)CN=C(c3ccccc3F)c3cc(F)ccc32)CC1			1.62	0.27	ED50 (Mus musculus [6]): 26.9 mg/kg; ED50 (Rattus norvegicus [7]): 11.4 mg/kg; IC50 (Rattus norvegicus [4]): 53700 nM
CN1CCC(N2C(=O)CN=C(c3ccc(F)cc3)c3ccccc32)CC1	68				ED50 (Mus musculus [9]): inactive; inhibition in vivo at 50 mg/kg (Mus musculus [10]): 53%
O=C1CN=C(c2ccccc2Cl)c2cc(Cl)ccc2N1C1CCNCC1	0.017	12.9	9.59	9.94	IC50 (Rattus norvegicus [4]): 562 nM
CN1CCC(N2C(=O)CN=C(c3ccccc3F)c3ccc(C(F)(F)F)cc32)CC1	17				ED50 (Mus musculus [11]): inactive; ED50 (Mus musculus [12]): inactive
CN1CCC(N2C(=O)CN=C(c3ccccc3F)c3cc(Br)ccc32)CC1	0.049	1.61	3.85	2.45	ED50 (Mus musculus [6]): 0.79 mg/kg; ED50 (Rattus norvegicus [7]): 1.23 mg/kg
COc1ccc2c(c1)C(c1ccccc1F)=NCC(=O)N2C1CCN(C)CC1	1.26			1.24	ED50 (Mus musculus [9]): inactive
CN1CCC(N2C(=O)CN=C(c3ccccc3F)c3ccc(F)cc32)CC1	0.44			0.94	ED50 (Mus musculus [13]): inactive; ED50 (Mus musculus [14]): inactive
O=C1CN=C(c2ccccc2F)c2cc(Cl)ccc2N1C1CCN(Cc2ccccc2)C1 (centres undefined)	0.27	1.52			inhibition in vivo at 50 mg/kg (Mus musculus [15]): 58%
O=C1CN=C(c2ccccc2Cl)c2cc(Cl)ccc2N1C1CCNC1 (centres undefined)	0.027	9.63		12.6	inhibition in vivo at 50 mg/kg (Mus musculus [15]): 34%
CN1CCC(N2C(=O)CN=C(c3ccccc3Cl)c3cc(Cl)ccc32)C1 (centres undefined)	0.05	5.78			inhibition in vivo at 100 mg/kg (Mus musculus [16]): 61%
O=C1C(O)N=C(c2ccccc2F)c2cc(Cl)ccc2N1C1CCNCC1 (centres undefined)	0.14	12.5	6.51		ED50 (Rattus norvegicus [7]): 8.8 mg/kg
CN(C)CCCN1c2ccccc2CCc2ccccc21 [IMIPRAMINE]			2.14	0.8	IC50 (Rattus norvegicus [4]): 85 nM
CN1CCC(N2C(=O)CN=C(c3ccccc3F)c3cc([N+](=O)[O-])ccc32)CC1				17.7	K2 (Rattus norvegicus [17]): 8.3 µM; K2 (Rattus norvegicus [18]): 24 µM; ED50 (Mus musculus [13]): inactive
CC(=O)N1CCC(N2C(=O)CN=C(c3ccccc3)c3ccccc32)CC1	1.5			3.25	ED50 (Mus musculus [19]): inactive
CN1CCC(N2C(=O)CN=C(c3ccccc3F)c3ccccc32)CC1	0.2			0.21	inhibition in vivo at 50 mg/kg (Mus musculus [20]): 37.5%
CN1CCC(N2C(=O)C(O)N=C(c3ccccc3F)c3cc(Cl)ccc32)CC1 (centres undefined)	0.074	2.41	9.79		
CNC1=Nc2ccc(Cl)cc2C(c2ccccc2)=[N+]([O-])C1 [CHLORDIAZEPOXIDE]			2.7		LD50 [21]: 877 mg/kg
Cc1ccc2c(c1)C(c1ccccc1F)=NCC(=O)N2C1CCN(C)CC1	0.26			0.84	ED50 (Mus musculus [9]): inactive
O=C1CN=C(c2ccccc2)c2cc(F)ccc2N1C1CCNCC1	2		0.39		inhibition in vivo at 50 mg/kg (Mus musculus [22]): 12.5%; IC50 (Rattus norvegicus [4]): 59 nM; inhibition in vivo at 32 mg/kg (Rattus norvegicus [23]): 60%
O=C1CN=C(c2ccccc2)c2cc(Cl)ccc2N1C1CCNCC1	0.35	36.5	0.48	0.172	ED50 (Mus musculus [24]): inactive; ED50 (Mus musculus [9]): inactive; ED50 (Mus musculus [3]): 0.48 mg/kg; LD50 [25]: 1390 mg/kg; ED50 (Rattus norvegicus [7]): 11.8 mg/kg; IC50 (Rattus norvegicus [4]): 172 nM

Source: ChEMBL document CHEMBL1123005, “1-Azacycloalkyl-1,4-benzodiazepin-2-ones with antianxiety-antidepressant actions” (J Med Chem, 1985)
